Results from ChEMBL document CHEMBL2401625, “Synthesis and evaluation of pharmacological properties of some new xanthone derivatives with piperazine moiety” (Bioorg Med Chem Lett, 2013).
Calls of active or inactive are those of the source. No cut-off for these calls is given here.

What was measured:
[1] = tested on: Rattus norvegicus; assay: Anticonvulsant activity in Sprague-Dawley rat assessed as protection against maximal electroshock-induced seizures at 30 mg/kg, po after 4 hrs; assay type: functional, organism-based; design: dose 30 mg/kg
Outline: (§1)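 Rats dosed orally at 30 mg/kg and tested in MES at several time points after dosing. Protection means seizures were prevented. Result is recorded as number of animals protected over number tested.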

[2] = tested on: Rattus norvegicus; assay: Anticonvulsant activity in Sprague-Dawley rat assessed as protection against maximal electroshock-induced seizures at 30 mg/kg, po after 2 hrs; assay type: functional, organism-based; design: dose 30 mg/kg; outline: as §1
[3] = tested on: Mus musculus; assay: Anticonvulsant activity in CF1 mouse assessed as protection against maximal electroshock-induced seizures at 100 mg/kg, ip after 0.5 hrs; assay type: functional, organism-based; design: dose 100 mg/kg
Outline: (§2)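 Mice given compound i.p. at 30, 100 or 300 mg/kg and tested 0.5 or 4 h after dosing. Seizures were induced by maximal electroshock (MES) or subcutaneous metrazole (ScMet). Prevention of seizures counts as protection. Result is recorded as number of animals protected over number tested.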

[4] = species on record: Rattus norvegicus; assay: Displacement of [3H]CGP-12177 from beta1-adrenergic receptor in rat cerebral cortex at 50 uM after 60 mins by scintillation counting; assay type: tissue-based
[5] = target: 5-hydroxytryptamine receptor 6 (Homo sapiens, UniProt P50406); assay: Displacement of [3H]LSD from human 5HT6 receptor expressed in HEK293 cells after 1 hr; assay type: cell-based
[6] = tested on: Mus musculus; assay: Neurotoxicity in CF1 mouse assessed as minimal motor impairment at 300 mg/kg, ip after 0.5 hrs by rotorod test; assay type: toxicity, organism-based; design: dose 300 mg/kg, route intraperitoneal; conditions: in vivo
Outline: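 Rotarod neurotoxicity screen in mice dosed i.p. at 30, 100 or 300 mg/kg, read 0.5 or 4 h after dosing. The animal must stay on a rod rotating at 6 rpm without falling, measured 3 times within 1 min. A fall counts as minimal motor impairment. Result is recorded as impaired animals over animals used.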

[7] = tested on: Mus musculus; assay: Anticonvulsant activity in CF1 mouse assessed as protection against subcutaneous metrazole-induced seizures at 100 mg/kg, ip after 0.5 hrs; assay type: functional, organism-based; design: dose 100 mg/kg; outline: as §2
[8] = tested on: Mus musculus; assay: Anticonvulsant activity in CF1 mouse assessed as protection against subcutaneous metrazole-induced seizures at 30 mg/kg, ip after 0.5 hrs; assay type: functional, organism-based; design: dose 30 mg/kg; outline: as §2
[9] = tested on: Mus musculus; assay: Anticonvulsant activity in CF1 mouse assessed as protection against maximal electroshock-induced seizures at 100 mg/kg, ip after 4 hrs; assay type: functional, organism-based; design: dose 100 mg/kg; outline: as §2
[10] = tested on: Rattus norvegicus; assay: Neurotoxicity in Sprague-Dawley rat assessed as minimal motor impairment at 30 mg/kg, po after 1 hr by rotorod test; conditions: in vivo
[11] = tested on: Rattus norvegicus; assay: Neurotoxicity in Sprague-Dawley rat assessed as minimal motor impairment at 30 mg/kg, po after 2 hrs by rotorod test; conditions: in vivo
[12] = tested on: Rattus norvegicus; assay: Neurotoxicity in Sprague-Dawley rat assessed as minimal motor impairment at 30 mg/kg, po after 0.5 hrs by rotorod test; conditions: in vivo
[13] = tested on: Rattus norvegicus; assay: Neurotoxicity in Sprague-Dawley rat assessed as minimal motor impairment at 30 mg/kg, po after 0.25 hrs by rotorod test; conditions: in vivo

Sequence of 5-hydroxytryptamine receptor 6 (P50406 whole entry): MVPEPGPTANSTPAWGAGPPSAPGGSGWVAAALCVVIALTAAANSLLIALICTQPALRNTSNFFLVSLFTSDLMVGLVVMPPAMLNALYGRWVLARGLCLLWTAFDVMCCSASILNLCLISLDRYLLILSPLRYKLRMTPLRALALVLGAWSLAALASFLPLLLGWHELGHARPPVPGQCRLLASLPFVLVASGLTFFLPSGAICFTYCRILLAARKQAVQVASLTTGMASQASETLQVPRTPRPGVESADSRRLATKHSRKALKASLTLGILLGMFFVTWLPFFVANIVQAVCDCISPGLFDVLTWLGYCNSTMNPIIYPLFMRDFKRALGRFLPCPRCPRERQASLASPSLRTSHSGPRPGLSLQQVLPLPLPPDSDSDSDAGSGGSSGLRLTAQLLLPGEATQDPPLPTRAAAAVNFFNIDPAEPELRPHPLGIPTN

`Cl.Cl.Cl.O=c1c2ccc(Cl)cc2oc2c(CN3CCN(CCO)CC3)cccc12` was tested, and the Activity [1] was “Active”, the Activity [2] was “inactive” and the Activity [3] was “Active”. The inhibition [4] was “inactive”, the Ki [5] was 14.4 µM and the Activity [6] was “Toxic”. For the same compound, the Activity [7] was “inactive”, the Activity [8] was “inactive” and the Activity [9] was “inactive”. For the same compound, the Activity [10] was “Non-toxic”, the Activity [11] was “Non-toxic” and the Activity [12] was “Non-toxic”. For the same compound, the Activity [13] was “Non-toxic”.
